Measurements collected from several papers.
Protocols differ between the studies behind these lines.
Target: Mitogen-activated protein kinase 8 (MAPK8, Homo sapiens, UniProt P45983)

SMILES	test	setting	remaining binding
C[C@@H]1CN(c2ccc3ncc(-c4ccc5[nH]nc(C6CC6)c5c4)n3n2)C[C@H](C)O1	binding, competition with immobilised ligand	50 nM	80%
c1cncc(-c2cccc(Nc3nccc(NC4CCCCC4)n3)c2)c1	binding, competition with immobilised ligand	10 µM	24%
COCCOc1nc(-c2ccc(Cl)nc2)nc2c1CN(C(=O)c1ncn3ccccc13)CC2	cell-free assay, competition with immobilised ligand	0.1 µM	100%
O=C(NCCCN1CCOCC1)c1ccc(Nc2nccc(-c3cc4ccccc4s3)n2)cc1	binding, competition with immobilised ligand	1 µM	9.8%
CS(=O)(=O)N1CCCC(NC(=O)[C@H](CCC2CCCCC2)NC(=O)c2ccc(CNc3ncnc4c3nnn4-c3ccccc3)cc2)C1 (stereo partly drawn)	cell-free assay, competition with immobilised ligand	0.1 µM	85%
O=C(NCCCN1CCOCC1)c1ccc(Nc2ncc(Cl)c(-c3ccc(Cl)s3)n2)cc1	binding, competition with immobilised ligand	1 µM	2.5%
COc1ncc2cc3ccccc3nc2c1C#N	cell-free assay, competition with immobilised ligand	5 µM	100%
C[C@H](NC(=O)c1cnc2n1[C@](C)(Cc1ccc(C#N)cc1)C(=O)N2c1cc(Cl)c(F)c(Cl)c1)C(=O)NC1(c2ccccn2)CC1	cell-free assay, competition with immobilised ligand	1 µM	81%
O=C(Nc1c[nH]nc1C(=O)NC1CCNCC1)c1cc(F)cc(F)c1	binding, competition with immobilised ligand	1 µM	65%
CC(=O)N1CCC(c2ccc(C(=O)NC(=N)N)cc2C(F)(F)F)CC1	cell-free assay, competition with immobilised ligand	1 µM	73%
COc1ccnn2ncc(-c3ccnc(N(C)C)n3)c12	binding	1 µM	75%
COc1cnc(Nc2cccc(S(N)(=O)=O)c2)nc1N1CCN(c2ccccc2)C(=O)C1	binding, competition with immobilised ligand	1 µM	76%
C[C@@H]1CCN(c2nccc(-c3cnn4ncccc34)n2)C1	binding, competition with immobilised ligand	1 µM	23%
NS(=O)(=O)c1cc(NC(=O)Cc2ccccc2)ccc1Oc1cccc(Cl)c1	cell-free assay, competition with immobilised ligand	1 µM	69%
Cc1cnn2ncc(-c3ccnc(N(C)C)n3)c2c1	binding	1 µM	67%
Nc1ncc2c(n1)-c1c([nH]c3ccc(C#CC4CC4)cc13)CCCC2	binding, competition with immobilised ligand	1 µM	66%
CN(C)c1nccc(-c2cnc3ncccn23)n1	binding, competition with immobilised ligand	1 µM	59%
O=C(c1ccc(Nc2ncc(Cl)c(-c3ccc(Cl)s3)n2)cc1)N1CCC(N2CCCC2)CC1	binding, competition with immobilised ligand	1 µM	0.3%
CN(C)c1ncc(F)c(-c2cnn3ncccc23)n1	binding, competition with immobilised ligand	1 µM	76%
COC(=O)Nc1nc2ccc(C(=O)c3ccccc3)cc2[nH]1	cell-free assay, competition with immobilised ligand	10 µM	14%
Cc1c(NC(=O)c2cc(C(N)=O)nc3cc(F)ccc23)c(C(F)(F)F)nn1Cc1ccc(C(C)(C)C)cc1	cell-free assay, competition with immobilised ligand	1 µM	100%
N[C@@H]1CCN(c2nccc(-c3cnn4ncccc34)n2)C1	binding	1 µM	27%
Nc1c(C(=O)NCc2ccc(C(=O)NCCCC3CCCCC3)cc2)cnn1-c1ccccc1	cell-free assay, competition with immobilised ligand	0.1 µM	100%
CC1CCCN1c1nccc(-c2cnn3ncccc23)n1 (stereo not drawn)	binding, competition with immobilised ligand	1 µM	94%
